Reference: article PMC3272321 (Chemical biology & drug design, 2011)
Values after ≈ are worked out from the molar mass of the structure shown.

Legend:
aqueous solubility = format: physicochemical; details: water
[1] = format: in vivo, athymic nude rats; details: for route of clearance: images through 24 h
xenograft Panc-1 tumors = experiment: mouse model of xenograft Panc-1 tumors; format: in vivo, athymic nude mice; details: 5 μg intraperitoneal daily for 3 weeks
How it was run: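 Five-week-old male athymic nude mice received 1 × 10^6 Panc-1 cells in each flank. Once tumors reached about 500 mm3, the test compound was given intraperitoneally at 5 μg/injection daily for 3 weeks. Tumors were measured weekly by caliper, with volume = length × width × depth × 0.5236. Tumors were excised and weighed at sacrifice. n = 4 per group versus untreated control, significance at p < 0.05.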

[2] = tested on: pancreatic cancer cells MiaPaCa-2; experiment: cell proliferation by hexosaminidase assay; format: cell-based; details: MiaPaCa-2 cells, 1 and 10 μM, 24–72 h
How it was run: (§1)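 Cells seeded at 5×10^3/well, attached overnight, then exposed to the test compound for 24, 48 and 72 h. The compound was given from DMSO at 0.1% final DMSO in medium with 5% FBS, with DMSO-only controls. H441 were maintained in McCoy's 5A with 5% FBS. Panc-1 and MiaPaCa-2 were maintained in RPMI 1640 with 10% FBS. Readout was hexosaminidase: 7.5 mM p-nitrophenyl substrate solution (citrate, pH 5), 37°C 30 min, glycine/EDTA stop (pH 10.4), A405.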

[3] = tested on: pancreatic cancer cells Panc-1; experiment: cell proliferation by hexosaminidase assay; format: cell-based; details: Panc-1 cells, 1 and 10 μM, 24–72 h
How it was run: as §1

[4] = tested on: lung adenocarcinoma H441 cells; experiment: cell proliferation by hexosaminidase assay; format: cell-based, Human; details: 1 and 10 μM, 24–72 h
How it was run: as §1

[5] = Tc-99m-labeled EFAH, intravenous, rats, 24 h

Row | Compound | solubility (aqueous solubility) | injected dose accumulated in intestine [1, 5] | injected dose accumulated in liver [1, 5] | route of clearance ([1]; intravenous, rats) | excised tumor weight (xenograft Panc-1 tumors; at necropsy, control about 2.5 g) | mean tumor volume reduction (xenograft Panc-1 tumors; versus control) | tumor weight decrease (xenograft Panc-1 tumors; versus control) | anti-proliferative activity compared with EF24 [2] | anti-proliferative activity compared with EF24 [3] | anti-proliferative activity compared with EF24 [4] | accumulation of radiolabeled compound in tumor tissue ([1]; intravenous, rats with H441 xenograft, 24 h) | free Tc-99m radioactivity in rat urine by HPLC ([1]; urine collected after 30 min of injection)
1 | O=C1C(=Cc2ccccc2F)CNCC1=Cc1ccccc1F [EF24, 3,5-Bis-(2-fluorobenzylidene)-4-piperidone, reference compound] | 1200 µg/mL (≈ 3.85 mM) | – | – | – | – | – | – | – | – | – | – | –
2 | NNc1ccc(C(=O)NCCN2CC(=Cc3ccccc3F)C(=O)C(=Cc3ccccc3F)C2)cn1 [EFAH, N-{2-[3,5-Bis-(2-fluorobenzylidene)-4-oxo-piperidin-1-yl]-ethyl}-6-hydrazinonicotinamide] | 3500 µg/mL (≈ 7.15 mM) | ~14.3% | Approximately 23.7% | mostly eliminated by hepatobiliary route | 0.45 g | 79% | 82% | as effective as EF24 | as effective as EF24 | as effective as EF24 | – | –
3 | Tc-99m-labeled N-{2-[3,5-Bis-(2-fluorobenzylidene)-4-oxo-piperidin-1-yl]-ethyl}-6-hydrazinonicotinamide [Tc-99m-EFAH] | – | – | – | clearance depended on hepatobiliary route | – | – | – | – | – | – | measurable, but little | no free Tc-99m radioactivity was found
